According to ChEMBL document CHEMBL5385911, “Exploring the Dispersion and Electrostatic Components in Arene-Arene Interactions between Ligands and G4 DNA to Develop G4-Ligands” (J Med Chem, 2024):
Converted amounts (≈) assume the structure as drawn. The source made the active and inactive calls. The calls are words filed in the database; no cut-off is given here.

Legend:
Quadruplex DNA [1] = assay: Stabilization of G4-quadruplex PEPu24T DNA (unknown origin) assessed as inhibition of Taq DNA polymerase activity by measuring reduction in full length DNA product at 0.048 to 6 uM pretreated for 10 mins followed by incubation with dNTPs for 15 mins by PAGE analysis; format: nucleic-acid assay; conditions: dose 0.048-6 µM, time 25.0 min
In short: (§1)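 Template made by annealing TET-labelled 25 nt primer (1 μM final) to PEPu24T (1.25 μM final) in 100 mM KCl. Reaction: 40 nM template, Taq buffer pH 8.8 with 50 mM KCl, 25 mM MgCl2, 0.05 U Taq. Compound preincubated on ice 10 min; dNTPs (100 μM) added, 37 °C 15 min. Denaturing 12% urea/formamide PAGE; full-length product expressed as % of no-compound sample; SD of ≥2 independent experiments.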

Quadruplex DNA [2] = assay: Stabilization of fluorescently labelled c-Myc G4-quadruplex Pu22 DNA (unknown origin) assessed as increase in thermal stability of DNA structure at 5 to 40 equiv. by FRET melting assay; format: nucleic-acid assay; conditions: dose 5-40 equiv
In short: (§2)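 Pu22 (FAM/TAMRA, 0.2 μM), folded in 10 mM lithium cacodylate pH 7.4, 2 mM KCl, 98 mM LiCl. Ligand at 5, 10, 25 or 40 equivalents. Heated 10–95 °C; donor emission at 516 nm (excitation 492 nm) normalized. Tm taken at 0.5 normalized emission; ΔTm is Tm with ligand minus Tm without ligand. Duplicate wells.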

Quadruplex DNA [3] = assay: Stabilization of 5'-FAM and 3'-TAMRA labelled c-Myc G4-quadruplex Pu24T DNA (unknown origin) assessed as increase in thermal stability of DNA structure at 5 to 40 equiv. by FRET melting assay; conditions: dose 5-40 equiv
[4] = Stabilization of double stranded PEPu24T mut DNA (unknown origin) assessed as inhibition of Taq DNA polymerase activity by measuring reduction in full length DNA product at 6 uM pretreated for 10 mins followed by incubation with dNTPs for 15 mins by PAGE analysis; conditions: time 25.0 min
In short: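 Non-G4 control template: TET-labelled 25 nt primer (1 μM final) annealed to mutated PEPu24T mut (1.25 μM final) in 100 mM KCl. 40 nM template, Taq buffer pH 8.8, 25 mM MgCl2, 0.05 U Taq. Compound on ice 10 min, then 100 μM dNTPs at 37 °C 15 min. Denaturing PAGE; full-length product as % of no-compound sample.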

Quadruplex DNA [5] = assay: Stabilization of fluorescently labelled c-Myc G4-quadruplex Pu22 DNA (unknown origin) assessed as increase in thermal stability of DNA structure at 40 equiv. by FRET melting assay; format: nucleic-acid assay; in short: as §2
[6] = Solubility of the compound at pH 7.4; format: physicochemical; conditions: buffer
Quadruplex DNA [7] = assay: Stabilization of G4-quadruplex PEPu24T DNA (unknown origin) assessed as inhibition of Taq DNA polymerase activity by measuring full length DNA product at 0.24 uM pretreated for 10 mins followed by incubation with dNTPs for 15 mins by PAGE analysis; format: nucleic-acid assay; parameters: scale not given: the % may be the effect or the level left; conditions: time 25.0 min; in short: as §1

| SMILES | Activity (Quadruplex DNA [1]) | Activity (Quadruplex DNA [2]) | Activity (Quadruplex DNA [3]) | Activity [4] | Activity (Quadruplex DNA [5]) | solubility [6] | Activity (Quadruplex DNA [7]) |
| --- | --- | --- | --- | --- | --- | --- | --- |
| Cc1cc(NCCCN(C)C)nc(Nc2nc3cc(Cl)c(Cl)cc3nc2C)n1 | Active | Active | Active | inactive |  |  |  |
| Cc1cc(NCCCN(C)C)nc(Nc2nc(C)c3ccccc3n2)n1 |  |  | Active | inactive | Active |  |  |
| Cc1cc(NCCCN(C)C)nc(Nc2cnc3ccccc3n2)n1 | Active | inactive | Active | inactive |  |  |  |
| Cc1cc(C)nc(Nc2nc(C)c3cc(Cl)ccc3n2)n1 |  |  |  | inactive |  |  |  |
| Cc1cc(NCCCN(C)C)nc(Nc2nc(C)c3cc(Cl)ccc3n2)n1 |  |  | Active | inactive | Active | 858 µM (≈ 331 µg/mL) |  |
| Cc1cc(NCCCN(C)C)nc(Nc2nc3cc(C)c(C)cc3nc2C)n1 | Active | Active | Active | inactive |  |  |  |
| COc1ccc2nc(Nc3nc(C)cc(NCCCN(C)C)n3)nc(C)c2c1 |  |  | Active | inactive | Active | 858 µM (≈ 327 µg/mL) |  |
| Cc1ccc2nc(Nc3nc(C)cc(NCCCN(C)C)n3)nc(C)c2c1 |  |  | Active | inactive | Active | 858 µM (≈ 314 µg/mL) | 30% |
